Screening results (PubChem BioAssay)
An excerpt weighted towards active compounds, which were near 3.5% of everything screened.
RGS4 act: potentiators or activators of RGS4; AID 463111; HEK293 M3R/inducible RGS4, carbachol calcium flux Fluo4; hits give low values; hit rate 0.92% among 310,000; B-score at 10 µM;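 active = B-score of the integrated calcium signal more than 4 SD below the library mean, with starting fluorescence not abnormally high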;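 note: negative B-score means reduced calcium response which marks RGS4 activation or potentiation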
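System – HEK293 FlpIn-TREx cells, stable M3R, doxycycline-inducible RGS4 · Reagent – ECmax carbachol challenge · Times – compound preincubation 20 min at room temperature before agonist · Technique – Fluo4 fluorescence kinetic imaging of calcium · Measure – B score of integrated Fluo4 ratio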
RGS4 block: inhibitors of human RGS4. HEK293 M3R/RGS4 inducible, Fluo-4 calcium flux; hits give high values; triggered by carbachol at its EC20. B-score at 10 µM. P49798. AID 463165. hit rate 0.45% among 310,000;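 active = B-score, a plate-corrected calcium signal, over three deviations above library mean, with baseline fluorescence within five deviations of library mean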;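 note: RGS4 expression induced by doxycycline in cells with stable M3 receptor; B-score is computed from the integrated fluorescence ratio over baseline after carbachol; higher B-score means a larger calcium signal and so more RGS4 inhibition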
Target sequence (P49798 whole entry, looked up): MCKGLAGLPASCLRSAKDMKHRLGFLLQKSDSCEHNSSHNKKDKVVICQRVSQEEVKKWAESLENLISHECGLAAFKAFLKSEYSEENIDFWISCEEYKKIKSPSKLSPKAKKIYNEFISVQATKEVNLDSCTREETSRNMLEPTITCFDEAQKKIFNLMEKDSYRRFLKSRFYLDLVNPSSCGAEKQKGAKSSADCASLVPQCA
MrgX1 PAM: human MrgX1 positive allosteric modulation, primary screen | MrgX1-HEK293, Fluo-4 calcium flux, FDSS; hits give high values | Q96LB2 | B-score at 10 µM | hit rate 0.63% among 310,000 | AID 588675;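 active = plate-corrected calcium response at least 3 library SD above typical, normal starting fluorescence, not activating the receptor alone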;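 note: compound read alongside a low EC10 to EC30 dose of BAM8-22 agonist; peak minus trough fluorescence over baseline measured at the second addition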
Target sequence (Q96LB2 whole entry, looked up): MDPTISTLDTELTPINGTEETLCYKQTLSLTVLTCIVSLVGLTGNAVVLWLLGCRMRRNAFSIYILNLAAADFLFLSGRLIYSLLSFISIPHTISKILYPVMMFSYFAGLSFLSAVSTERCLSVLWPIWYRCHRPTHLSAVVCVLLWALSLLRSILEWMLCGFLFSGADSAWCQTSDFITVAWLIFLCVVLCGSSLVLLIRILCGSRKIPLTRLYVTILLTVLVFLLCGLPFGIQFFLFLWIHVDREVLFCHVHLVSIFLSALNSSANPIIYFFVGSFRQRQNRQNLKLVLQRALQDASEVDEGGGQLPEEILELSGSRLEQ
MrgX1 antagonist: antagonists of human MrgX1 receptor; Q96LB2; MRGX1-HEK293 calcium flux, Fluo-4, BAM8-22 antagonism; hits give low values; hit rate 1.3% among 310,000; B-score at 10 µM;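 active = calcium-response B-score plate-corrected more than 3 library SD below zero, starting fluorescence within 5 deviations, no agonist response on first addition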;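 note: peak minus trough fluorescence over baseline after final BAM8-22 challenge near maximal dose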
MrgX1 ag: activates human MrgX1 receptor signaling | Q96LB2 | MrgX1-HEK293 cells, Fluo-4 calcium fluorescence, agonist mode; hits give high values | B-score at 10 µM | hit rate 0.44% among 310,000 | AID 588627;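 active = calcium response B-score plate-corrected fluorescence ratio at least 3 library SD, with starting fluorescence B-score inside 5 SD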
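System: HEK293 cells stably expressing human MrgX1 receptor; Dosing: test compound in the initial addition of three; Schedule: overnight plating, then 30 min 37 °C plus 30 min room-temperature dye loading; Detection: kinetic calcium dye fluorescence, Fluo-4 NW; Controls: per-plate positive and negative controls for Z′ factor.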
* marks the source's active call; other numbers are inactive results; i = inactive; x = no result given.

SMILES	RGS4 act	RGS4 block	MrgX1 PAM	MrgX1 antagonist	MrgX1 ag
COc1ccc(CCNc2ccc(C(CC(N)=O)NC(=O)c3cc(OC)ccc3OC)cc2[N+](=O)[O-])cc1 (stereo not given)	i	i	i	-5*	i
COC(=O)c1sccc1NC(=O)c1cc(-c2cc(C)ccc2C)nc2ccccc12	i	i	i	i	i
O=C(CN(C(=O)c1csnn1)c1ccccc1F)NC1CCCCC1	i	i	i	i	i
CCOC(=O)c1ccccc1NC(=O)COC(=O)CCC(=O)c1ccc(C)cc1	i	i	i	i	i
CC1(C)CC(=O)C2=C(C1)Nc1ccccc1S2	i	i	i	i	i
CCOC(=O)c1c(C)nc2c(c1-c1cc(OC)ccc1OC)C(=O)CC(C)(C)C2	i	i	i	i	i
CSc1ncccc1C(=O)Nc1ccc(S(=O)(=O)NC2=NCCCCC2)cc1	i	i	i	-4.6*	i
CC(NC(=O)c1ccc2c(c1)OCO2)C(c1cccs1)N1CCN(c2ccccc2)CC1 (stereo not given)	i	i	i	i	i
CC(=O)c1ccc(N2CCN(C(=O)c3cc(-c4ccncc4)nc4ccc(Cl)cc34)CC2)cc1	-7.4*	i	i	i	i
Nc1nnn(CC(=O)N/N=C/c2cccc(Cl)c2)n1	i	i	i	i	i
COc1ccc(/C(C)=N/NC(=O)c2ccccc2OCc2ccccc2)c(OC)c1	i	i	i	i	i
COCC(=O)Nc1cc(Cl)ccc1C	i	i	i	i	i
NC(=O)c1coc(-c2ccccc2)n1	-7.1*	i	i	i	i
COC(=O)c1cn(C(=O)OC)c2ccccc12	i	i	i	i	i
CCOC(=O)c1sc(SCc2ccccc2)c2c1CC(C)(C)CC2=O	i	i	i	i	i
CCC(NC(=O)c1ccccc1NC(=O)c1ccccc1)C(=O)NNC(=O)c1cccnc1 (stereo not given)	i	i	i	i	i
COC(=O)c1cccc(Cn2c(Cl)c(/C=N/Nc3ccccc3C)sc2=O)c1	i	i	i	-8.1*	i
Cc1ccccc1CN1C(=O)CS/C1=N/N=C/c1ccco1	i	i	7.2*	i	i
C=CC[n+]1c(-c2ccc(Cl)cc2Cl)csc1Nc1ccc(NC(C)=O)cc1	-7*	i	i	i	i
COc1ccc(N(C(=O)c2cccnc2)S(=O)(=O)c2cccc([N+](=O)[O-])c2)cc1	i	i	6.7*	i	i
Cn1c(SCC(=O)NCCc2ccccc2)ncc(C(=O)Nc2ccccc2)c1=O	i	i	i	i	i
O=C(c1ccco1)N1CCN(C(=O)c2cc(-c3ccncc3)nc3ccc(Br)cc23)CC1	i	i	i	i	i
O=C(CSc1nc2scc(-c3ccccc3)c2c(=O)[nH]1)NCCc1ccccc1	i	i	i	i	i
Cc1cc(C)nc(/N=C(\N)Nc2ccc(S(N)(=O)=O)cc2)n1	i	i	i	i	i
CCCOc1ccc(N2C(=O)CC(N(CCc3ccc(OC)cc3)C(=O)c3ccccc3)C2=O)cc1 (stereo not given)	i	i	i	-4.6*	i
SMILES	RGS4 act	RGS4 block	MrgX1 PAM	MrgX1 antagonist	MrgX1 ag
CCOCCCNC(=O)C(Cc1ccccc1)NS(=O)(=O)c1ccc2c(c1)c(=O)n(C)c(=O)n2C (stereo not given)	i	i	i	-5.8*	i
COc1cc(/C=C(\C#N)c2ccccn2)cc(OC)c1O	i	i	i	i	51*
COC(=O)C1=CN(C2CC2)C=C(C(=O)OC)C1c1ccc(C(F)(F)F)cc1	i	i	i	-6.6*	i
CCN(CC)CCNC(=O)C1(O)c2cc(Br)ccc2NC(=O)N1c1c(F)cccc1F (stereo not given)	i	i	i	i	i
CC(C)[C@H](NC(=O)C1CC(=O)N(c2ccc3c(c2)OCCO3)C1)C(=O)NC1CCCC1 (stereo not given in full)	i	i	i	i	i
O=C(Nc1ccccc1-c1nnc(SCc2ccccc2)o1)c1ccccc1	-7.4*	i	i	i	i
NC(=Nc1ccccc1)NC(=O)c1nc(Cl)c(N)nc1N	i	i	i	i	i
CCOc1ccc(C(C(=O)NC2CCCC2)N(Cc2ccccc2)C(=O)c2nsc(Cl)c2Cl)cc1 (stereo not given)	-7.2*	i	i	i	i
Cc1nc2scc(-c3ccccc3)c2c(=O)n1N=C1C=CC(=O)C=C1	-7.7*	i	x	x	x
CC1=C(C)CS(=O)N(c2ccc(S(N)(=O)=O)cc2)C1 (stereo not given)	i	i	i	i	53*
Cn1ncc(Cl)c1C(=O)N/N=C/c1ccccn1	i	i	i	-9.3*	i
CCOc1cccc2sc(N(CCCN(C)C)C(=O)c3ccc(S(=O)(=O)N(CC)Cc4ccccc4)cc3)nc12	-7.7*	i	i	i	i
CCCOC1CCCN(C(=O)c2cc(COc3ccc(F)c(F)c3)on2)C1 (stereo not given)	i	i	i	i	i
CCOc1ccc(C(Nc2cccnc2)c2cc(Cl)c3cccnc3c2O)cc1 (stereo not given)	-8.3*	i	i	i	i
Cc1cc(-n2c(C)cc(C(=O)CN3C(=O)NC4(CCCC4)C3=O)c2C)no1	i	i	i	i	i
CCN(CC)CCOC(=O)c1ccc(NC(=S)NC(=O)/C=C/c2ccco2)cc1	i	i	i	i	i
CCN(CC)C(=O)c1c2c(nc3ccccc13)-c1ccccc1CC2	-7*	i	i	i	i
CN(C)c1ccc(/C=C/c2nc3ccccc3c(=O)n2CCO)cc1	i	i	i	i	32*
O=Cc1cc(Br)c(OC(=O)N2CCOCC2)c(Br)c1	i	i	i	i	27*
Cc1ccc(CN2CCNC(=O)C2CC(=O)N(C)C2CCCCC2)cc1 (stereo not given)	i	i	i	i	i
Fc1ccc(NC(=S)NCCc2ccc(Cl)cc2)cc1	i	i	i	i	i
Cc1ccc(SCc2cc(-c3ccc(Cl)cc3)on2)cc1	-7.6*	i	i	i	i
COc1ccccc1NC(=O)CCC(=O)N(Cc1ccc(OC)c(OC)c1)c1nccs1	i	i	i	-7.4*	i
